Reference: ChEMBL document CHEMBL1123408, “Influence of alkyl-chain fluorination on the action of mammary tumor inhibiting 2,3-bis(hydroxyphenyl)butanes and 2,3-bis(hydroxyphenyl)but-2-enes” (1986)
One block for each compound: values may come before it.

Assays:
[1] = molecular target: T1, Estrogen receptor (Mus musculus) (UniProt O08537+P19785); experiment: (§1) Uterotrophic effect in mice at 1 ug dose; type: functional, tissue-based; conditions: Uterus
Method in brief: (§2)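 Immature female NMRI mice, 20 days old, 10 per group, given daily sc injections of 0.1 mL olive oil solution for 3 days. Uteri removed 24 h after the last dose, fixed in Bouin's solution, washed, dried and weighed. Antiestrogenic testing measured inhibition of estrone-stimulated uterine growth.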

[2] = molecular target: T1, Estrogen receptor (Mus musculus); experiment: Anti-uterotrophic effect in mice at 10 ug dose; type: functional
Method in brief: (§3)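 Immature female NMRI mice, 20 days old (14.5 ± 1.2 g), randomized into groups of 10. Each received a daily sc injection of compound in 0.1 mL olive oil for 3 days, given together with estrone. Uteri were taken 24 h after the last injection, fixed in Bouin's solution, washed, dried and weighed. The read-out was inhibition of estrone-stimulated uterine growth.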

[3] = tested on: Rattus norvegicus; experiment: Percent change in body weight in DMBA-Induced Hormone-Dependent Mammary Carcinoma rats at 5 mg/kg dose; type: functional
[4] = molecular target: T1, Estrogen receptor (Mus musculus); experiment: Uterotrophic effect in BD2F mice bearing transplantable hormone dependent MXT at 4 mg dose; type: functional, tissue-based; conditions: Uterus
Method in brief: (§4)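 MXT-bearing female BD2F1 mice (10 per group) dosed sc in olive oil three times weekly for 6 weeks from the day after tumor transplantation. Uteri excised at sacrifice and dry weight determined; values given as mean ± SD.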

[5] = molecular target: T1, Estrogen receptor (Mus musculus); experiment: (§5) Uterotrophic effect in mice at 0 ug dose; type: functional, tissue-based; design: unit not given here; conditions: Uterus; method in brief: as §2
[6] = molecular target: T1, Estrogen receptor (Mus musculus); experiment: Uterotrophic effect in mice at 1000 ug dose; type: functional, tissue-based; design: unit not given here; conditions: Uterus; method in brief: as §2
[7] = molecular target: T1, Estrogen receptor (Mus musculus); experiment: Uterotrophic effect in BD2F mice bearing transplantable hormone dependent MXT at 20 mg dose; type: functional, tissue-based; conditions: Uterus; method in brief: as §4
[8] = tested on: Rattus norvegicus; experiment: Percent progression in DMBA-Induced Hormone-Dependent Mammary Carcinoma in rats at 2 mg/kg dose; type: functional
[9] = molecular target: T1, Estrogen receptor (Mus musculus); experiment: (§6) Uterotrophic effect in mice at 100 ug dose; type: functional, tissue-based; design: unit not given here; conditions: Uterus; method in brief: as §2
[10] = molecular target: T1, Estrogen receptor (Mus musculus); experiment: Uterotrophic effect in mice at 25 ug dose; type: functional, tissue-based; design: unit not given here; conditions: Uterus; method in brief: as §2
[11] = tested on: Rattus norvegicus; experiment: Final tumor number in DMBA-Induced Hormone-Dependent Mammary Carcinoma in rats at 2 mg/kg dose; type: functional
[12] = tested on: Rattus norvegicus; experiment: Percent complete remission in DMBA-Induced Hormone-Dependent Mammary Carcinoma in rats at 2 mg/kg dose; type: functional
[13] = molecular target: T1, Estrogen receptor (Mus musculus); experiment: (§7) Uterotrophic effect in mice at 10 ug dose; type: functional, tissue-based; design: unit not given here; conditions: Uterus; method in brief: as §2
[14] = species: Mus musculus; experiment: Relative average tumor wet weight in treated compared to untreated mice at 4 mg dose; type: functional
Method in brief: (§8)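 Syngeneic female BD2F1 mice (8–10 weeks) received sc trocar implants of 1–2-mm³ MXT tumor pieces, 10 per group. Treatment began the next day: sc doses in olive oil (solution or suspension), three times weekly for 6 weeks. Tamoxifen-treated control group included. Tumor wet weight measured at sacrifice; expressed as % T/C versus untreated controls.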

[15] = tested on: Rattus norvegicus; experiment: Percent change in total tumor area in DMBA-Induced Hormone-Dependent Mammary Carcinoma rats at 2 mg/kg dose; type: functional
[16] = molecular target: T1, Estrogen receptor (Mus musculus); experiment: as §6; type: functional, tissue-based; conditions: Uterus; method in brief: as §2
[17] = molecular target: T1, Estrogen receptor (Mus musculus); experiment: as §5; type: functional, tissue-based; design: unit not given here; conditions: Uterus; method in brief: as §2; remark: listed apart in the source
[18] = tested on: Rattus norvegicus; experiment: Percent progression in DMBA-Induced Hormone-Dependent Mammary Carcinoma model in rats at 5 mg/kg dose; type: functional
[19] = molecular target: T1, Estrogen receptor (Mus musculus); experiment: Anti-uterotrophic effect in mice at 25 ug dose; type: functional; method in brief: as §3
[20] = tested on: Rattus norvegicus; experiment: Percent complete remission in DMBA-Induced Hormone-Dependent Mammary Carcinoma in rats at 5 mg/kg dose; type: functional
[21] = tested on: Rattus norvegicus; experiment: Initial tumor number in DMBA-Induced Hormone-Dependent Mammary Carcinoma in rats at 5 mg/kg dose; type: functional
[22] = tested on: Rattus norvegicus; experiment: Percent change in total tumor area in DMBA-Induced Hormone-Dependent Mammary Carcinoma rats at 5 mg/kg dose; type: functional
[23] = tested on: Rattus norvegicus; experiment: Percent unchanged tumors in DMBA-Induced Hormone-Dependent Mammary Carcinoma in rats at 2 mg/kg dose; type: functional
[24] = tested on: Rattus norvegicus; experiment: Initial in tumor number in DMBA-Induced Hormone-Dependent Mammary Carcinoma in rats at 2 mg/kg dose; type: functional
[25] = tested on: Rattus norvegicus; experiment: Final tumor number in DMBA-Induced Hormone-Dependent Mammary Carcinoma in rats at 5 mg/kg dose; type: functional
[26] = molecular target: T1, Estrogen receptor (Mus musculus); experiment: as §1; type: functional, tissue-based; design: unit not given here; conditions: Uterus; method in brief: as §2
[27] = tested on: Rattus norvegicus; experiment: Percent partial remission in DMBA-Induced Hormone-Dependent Mammary Carcinoma in rats at 2 mg/kg dose; type: functional
[28] = tested on: Rattus norvegicus; experiment: Percent change in body weight in DMBA-Induced Hormone-Dependent Mammary Carcinoma rats at 2 mg/kg dose; type: functional
[29] = tested on: Rattus norvegicus; experiment: Percent unchanged tumors in DMBA-Induced Hormone-Dependent Mammary Carcinoma in rats at 5 mg/kg dose; type: functional
[30] = species: Mus musculus; experiment: Relative average tumor wet weight in treated compared to untreated mice at 20 mg dose; type: functional; method in brief: as §8
[31] = tested on: Rattus norvegicus; experiment: Percent partial remission in DMBA-Induced Hormone-Dependent Mammary Carcinoma in rats at 5 mg/kg dose; type: functional
[32] = molecular target: T1, Estrogen receptor (Mus musculus); experiment: (§9) Uterotrophic effect in mice at 0.1 ug dose; type: functional, tissue-based; conditions: Uterus; method in brief: as §2
[33] = molecular target: T1, Estrogen receptor (Mus musculus); experiment: Anti-uterotrophic effect in mice at 1 ug dose; type: functional; method in brief: as §3
[34] = molecular target: T1, Estrogen receptor (Mus musculus); experiment: as §9; type: functional, tissue-based; design: unit not given here; conditions: Uterus; method in brief: as §2
[35] = molecular target: T1, Estrogen receptor (Mus musculus); experiment: as §7; type: functional, tissue-based; conditions: Uterus; method in brief: as §2
[36] = molecular target: T1, Estrogen receptor (Mus musculus); experiment: Anti-uterotrophic effect in mice at 100 ug dose; type: functional; method in brief: as §3
[37] = species: Mus musculus; experiment: Relative average tumor wet weight in treated compared to untreated mice at 8 mg dose; type: functional; method in brief: as §8
[38] = molecular target: T1, Estrogen receptor (Mus musculus); experiment: Uterotrophic effect in BD2F mice bearing transplantable hormone dependent MXT at 8 mg dose; type: functional, tissue-based; conditions: Uterus; method in brief: as §4
[39] = molecular target: T1, Estrogen receptor (Mus musculus); experiment: Uterotrophic effect in BD2F mice bearing transplantable hormone dependent MXT at 1.33 mg dose; type: functional, tissue-based; conditions: Uterus; method in brief: as §4
[40] = species: Mus musculus; experiment: Relative average tumor wet weight in treated compared to untreated mice at 1.33 mg dose; type: functional
Method in brief: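 MXT mammary tumor pieces of 1-2 mm³ from syngeneic donors were implanted sc by trocar into female BD2F₁ mice aged 8-10 weeks (20.0 ± 1.7 g), groups of 10. From the next day, compound in olive oil was given sc three times weekly for 6 weeks. Tumor wet weight was measured at the end and expressed as % T/C.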

T1 sequence (O08537 whole entry, looked up): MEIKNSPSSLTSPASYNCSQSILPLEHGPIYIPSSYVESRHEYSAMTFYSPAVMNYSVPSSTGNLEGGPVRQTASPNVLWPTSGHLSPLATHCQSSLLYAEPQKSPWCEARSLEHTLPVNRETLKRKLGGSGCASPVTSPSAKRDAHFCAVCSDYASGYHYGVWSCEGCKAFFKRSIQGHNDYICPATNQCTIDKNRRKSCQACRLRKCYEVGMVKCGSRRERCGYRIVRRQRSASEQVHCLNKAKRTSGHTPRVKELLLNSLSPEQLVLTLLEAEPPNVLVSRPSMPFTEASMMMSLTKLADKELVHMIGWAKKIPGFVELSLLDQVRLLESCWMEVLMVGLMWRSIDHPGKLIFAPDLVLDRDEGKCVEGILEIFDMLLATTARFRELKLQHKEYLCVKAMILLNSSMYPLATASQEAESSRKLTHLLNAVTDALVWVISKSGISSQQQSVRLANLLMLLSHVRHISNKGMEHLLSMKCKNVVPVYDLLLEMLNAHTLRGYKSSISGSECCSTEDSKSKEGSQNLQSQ
T1 sequence (P19785 whole entry, looked up): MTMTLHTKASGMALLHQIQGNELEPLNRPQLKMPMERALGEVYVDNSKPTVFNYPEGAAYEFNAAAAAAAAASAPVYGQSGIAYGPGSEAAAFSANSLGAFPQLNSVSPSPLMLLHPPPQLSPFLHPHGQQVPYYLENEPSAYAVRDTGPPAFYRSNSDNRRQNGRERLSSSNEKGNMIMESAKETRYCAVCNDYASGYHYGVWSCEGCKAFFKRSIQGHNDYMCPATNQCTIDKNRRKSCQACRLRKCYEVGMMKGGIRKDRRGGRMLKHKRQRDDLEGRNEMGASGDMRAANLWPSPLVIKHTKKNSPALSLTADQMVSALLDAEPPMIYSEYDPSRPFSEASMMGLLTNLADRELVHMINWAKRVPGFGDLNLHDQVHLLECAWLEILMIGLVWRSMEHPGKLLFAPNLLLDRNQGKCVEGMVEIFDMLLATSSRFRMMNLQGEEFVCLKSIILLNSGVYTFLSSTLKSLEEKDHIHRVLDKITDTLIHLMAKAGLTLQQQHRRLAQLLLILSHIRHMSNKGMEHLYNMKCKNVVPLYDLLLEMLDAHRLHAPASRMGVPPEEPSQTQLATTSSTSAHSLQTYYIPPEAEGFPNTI

- Effect [1]: 31.4
- inhibition [2]: 34.5%
- Effect [4]: 84
- Effect [5]: 13.3
- Effect [6]: 36
- Effect [7]: 90.1
- Effect [9]: 34.8
- Effect [10]: 28.8
- Effect [13]: 19.8
- Effect [16]: 36.7
- Effect [17]: 10.8
- inhibition [19]: 45.5%
- Effect [26]: 15.4
- Effect [32]: 10.1
- inhibition [33]: 36.6%
- Effect [34]: 10.1
- Effect [35]: 32
- inhibition [36]: 18%
Compound: Oc1cccc([C@H]([C@H](c2cccc(O)c2)C(F)(F)F)C(F)(F)F)c1
- Change in weight [3]: -0.4%
- Tumors [8]: 47%
- No. of tumors [11]: 19
- Tumors [12]: 15%
- TC [14]: 23.9%
- Change in tumor area % [15]: 165%
- Change in weight [18]: 38%
- Tumors [20]: 21%
- No. of tumors [21]: 23
- Change in tumor area % [22]: 166%
- Tumors [23]: 28%
- No. of tumors [24]: 21
- No. of tumors [25]: 11
- Tumors [27]: 10%
- Change in weight [28]: -1.1%
- Tumors [29]: 29%
- TC [30]: 10.9%
- Tumors [31]: 12%

- Effect [4]: 179
- Effect [38]: 169
- Effect [13]: 38.2
- Effect [17]: 13.7
- Effect [39]: 182
- Effect [26]: 52.6
- Effect [34]: 56.4
Compound: Oc1ccc(/C(=C(/c2ccc(O)cc2)C(F)(F)F)C(F)(F)F)cc1
- TC [37]: 5.2%
- TC [14]: 5.5%
- TC [40]: 10.4%
